ChEMBL document CHEMBL3046552, “Synthesis and antiviral bioactivities of 2-cyano-3-substituted-amino(phenyl) methylphosphonylacrylates (acrylamides) containing alkoxyethyl moieties” (2010)

Tested on: Tobacco mosaic virus
Test: In vivo antiviral activity against Tobacco mosaic virus (TMV) infected left side of tobacco leaves assessed as inactivation effect by decreasing local lesion number at 500 mg/l co-incubated with virus for 30 min before inoculation onto leaves measured at 3-4 days after viral challenge
Format: functional
Summary of the method: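 TMV, purified from infected N. tabacum leaves by grinding in phosphate buffer and PEG precipitation at 4 °C, was mixed with an equal volume of compound solution for 30 min. The mixture was inoculated on the left half of the leaf and a solvent-virus mixture on the right half as control. Local lesions recorded 3-4 days later.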

| SMILES | inhibition in vivo at 500 µg/mL [%] |
| --- | --- |
| COCCOP(=O)(OCCOC)C(N/C(SC)=C(/C#N)C(=O)NCc1ccccc1)c1ccccc1F (configuration not stated) | 40.8 |
| CCOCCOP(=O)(OCCOCC)C(N/C(SC)=C(/C#N)C(N)=O)c1ccccc1 (configuration not stated) | 80 |
| COCCOP(=O)(OCCOC)C(N/C(SC)=C(/C#N)C(=O)OCCOc1ccccc1)c1ccccc1 (configuration not stated) | 21 |
| CCOCCOP(=O)(OCCOCC)C(N/C(SC)=C(/C#N)C(=O)OC)c1ccccc1F (configuration not stated) | 12 |
| COCCOP(=O)(OCCOC)C(N/C(SC)=C(/C#N)C(N)=O)c1ccccc1F (configuration not stated) | 44.8 |
| CCOCCOP(=O)(OCCOCC)C(N/C(SC)=C(/C#N)C(=O)OCCOC)c1ccccc1F (configuration not stated) | 85.5 |
| COCCOC(=O)/C(C#N)=C(\NC(c1ccccc1)P(=O)(OCCOC)OCCOC)SC (configuration not stated) | 41.9 |
| CCOC(=O)/C(C#N)=C(\NC(c1ccccc1)P(=O)(OCCOC)OCCOC)SC (configuration not stated) | 28.3 |
| CCOCCOP(=O)(OCCOCC)C(N/C(SC)=C(/C#N)C(N)=O)c1ccccc1F (configuration not stated) | 33.9 |
| CCOCCOP(=O)(OCCOCC)C(N/C(SC)=C(/C#N)C(=O)OCCOc1ccccc1)c1ccccc1F (configuration not stated) | 23.7 |
| COCCOC(=O)/C(C#N)=C(\NC(c1ccccc1F)P(=O)(OCCOC)OCCOC)SC (configuration not stated) | 0 |
| CCOCCOP(=O)(OCCOCC)C(N/C(SC)=C(/C#N)C(=O)OCCOC)c1ccccc1 (configuration not stated) | 78.9 |
| CCOCCOC(=O)/C(C#N)=C(\NC(c1ccccc1F)P(=O)(OCCOC)OCCOC)SC (configuration not stated) | 33.3 |
| COCCOP(=O)(OCCOC)C(N/C(SC)=C(/C#N)C(=O)OC)c1ccccc1F (configuration not stated) | 41 |
| CCOCCOC(=O)/C(C#N)=C(\NC(c1ccccc1F)P(=O)(OCCOCC)OCCOCC)SC (configuration not stated) | 40.2 |
| COCCOP(=O)(OCCOC)C(N/C(SC)=C(/C#N)C(N)=O)c1ccccc1 (configuration not stated) | 66.7 |
| CCOCCOP(=O)(OCCOCC)C(N/C(SC)=C(/C#N)C(=O)NCc1ccccc1)c1ccccc1F (configuration not stated) | 79.9 |
| CCOCCOP(=O)(OCCOCC)C(N/C(SC)=C(/C#N)C(=O)OC)c1ccccc1 (configuration not stated) | 0 |
| COCCOP(=O)(OCCOC)C(N/C(SC)=C(/C#N)C(=O)OCCOc1ccccc1)c1ccccc1F (configuration not stated) | 44 |
| COCCOP(=O)(OCCOC)C(N/C(SC)=C(/C#N)C(=O)NCc1ccccc1)c1ccccc1 (configuration not stated) | 32.1 |
| CCOCCOP(=O)(OCCOCC)C(N/C(SC)=C(/C#N)C(=O)OCC)c1ccccc1 (configuration not stated) | 35.4 |
| CCOCCOP(=O)(OCCOCC)C(N/C(SC)=C(/C#N)C(=O)OCCOc1ccccc1)c1ccccc1 (configuration not stated) | 31.9 |
| CCOC(=O)/C(C#N)=C(\NC(c1ccccc1F)P(=O)(OCCOC)OCCOC)SC (configuration not stated) | 0 |
| CCOCCOC(=O)/C(C#N)=C(\NC(c1ccccc1)P(=O)(OCCOCC)OCCOCC)SC (configuration not stated) | 29.5 |
| COCCOP(=O)(OCCOC)C(N/C(SC)=C(/C#N)C(=O)OC)c1ccccc1 (configuration not stated) | 0 |
| CCOCCOC(=O)/C(C#N)=C(\NC(c1ccccc1)P(=O)(OCCOC)OCCOC)SC (configuration not stated) | 12.2 |
| CCOCCOP(=O)(OCCOCC)C(N/C(SC)=C(/C#N)C(=O)NCc1ccccc1)c1ccccc1 (configuration not stated) | 40.1 |
| CNCC(=O)N[C@@H](CO)C(=O)N[C@H]1[C@H](O)[C@@H](O)[C@H](n2ccc(N)nc2=O)O[C@@H]1C(N)=O [NINGNANMYCIN] | 96 |
| CCOCCOP(=O)(OCCOCC)C(N/C(SC)=C(/C#N)C(=O)OCC)c1ccccc1F (configuration not stated) | 33.4 |

Tested on: Tobacco mosaic virus
Test: In vivo antiviral activity against Tobacco mosaic virus (TMV) infected left side of tobacco leaves assessed as curative effect by decreasing local lesion number at 500 mg/l treated after viral inoculation measured at 3-4 days after viral challenge
Format: functional
Summary of the method: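 Curative mode: N. tabacum leaves of the same age; compound solution smeared on left half, solvent on right half as control. Local lesions counted 3-4 days after inoculation; three repeats per compound. Inhibition rate derived from average lesion numbers of treated versus untreated control halves. TMV purified from infected leaves (PEG precipitation, 4 °C).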

| SMILES | inhibition in vivo at 500 µg/mL [%] |
| --- | --- |
| COCCOP(=O)(OCCOC)C(N/C(SC)=C(/C#N)C(=O)NCc1ccccc1)c1ccccc1F (configuration not stated) | 28.6 |
| CCOCCOP(=O)(OCCOCC)C(N/C(SC)=C(/C#N)C(N)=O)c1ccccc1 (configuration not stated) | 56.7 |
| COCCOP(=O)(OCCOC)C(N/C(SC)=C(/C#N)C(=O)OCCOc1ccccc1)c1ccccc1 (configuration not stated) | 31 |
| CCOCCOP(=O)(OCCOCC)C(N/C(SC)=C(/C#N)C(=O)OC)c1ccccc1F (configuration not stated) | 33 |
| COCCOP(=O)(OCCOC)C(N/C(SC)=C(/C#N)C(N)=O)c1ccccc1F (configuration not stated) | 22 |
| CCOCCOP(=O)(OCCOCC)C(N/C(SC)=C(/C#N)C(=O)OCCOC)c1ccccc1F (configuration not stated) | 60 |
| COCCOC(=O)/C(C#N)=C(\NC(c1ccccc1)P(=O)(OCCOC)OCCOC)SC (configuration not stated) | 43.1 |
| CCOC(=O)/C(C#N)=C(\NC(c1ccccc1)P(=O)(OCCOC)OCCOC)SC (configuration not stated) | 32.1 |
| CCOCCOP(=O)(OCCOCC)C(N/C(SC)=C(/C#N)C(N)=O)c1ccccc1F (configuration not stated) | 30.6 |
| CCOCCOP(=O)(OCCOCC)C(N/C(SC)=C(/C#N)C(=O)OCCOc1ccccc1)c1ccccc1F (configuration not stated) | 27.7 |
| COCCOC(=O)/C(C#N)=C(\NC(c1ccccc1F)P(=O)(OCCOC)OCCOC)SC (configuration not stated) | 9.9 |
| CCOCCOP(=O)(OCCOCC)C(N/C(SC)=C(/C#N)C(=O)OCCOC)c1ccccc1 (configuration not stated) | 58.8 |
| CCOCCOC(=O)/C(C#N)=C(\NC(c1ccccc1F)P(=O)(OCCOC)OCCOC)SC (configuration not stated) | 31.4 |
| COCCOP(=O)(OCCOC)C(N/C(SC)=C(/C#N)C(=O)OC)c1ccccc1F (configuration not stated) | 34.5 |
| CCOCCOC(=O)/C(C#N)=C(\NC(c1ccccc1F)P(=O)(OCCOCC)OCCOCC)SC (configuration not stated) | 41.9 |
| COCCOP(=O)(OCCOC)C(N/C(SC)=C(/C#N)C(N)=O)c1ccccc1 (configuration not stated) | 43.2 |
| CCOCCOP(=O)(OCCOCC)C(N/C(SC)=C(/C#N)C(=O)NCc1ccccc1)c1ccccc1F (configuration not stated) | 54.3 |
| CCOCCOP(=O)(OCCOCC)C(N/C(SC)=C(/C#N)C(=O)OC)c1ccccc1 (configuration not stated) | 4.3 |
| COCCOP(=O)(OCCOC)C(N/C(SC)=C(/C#N)C(=O)OCCOc1ccccc1)c1ccccc1F (configuration not stated) | 41.8 |
| COCCOP(=O)(OCCOC)C(N/C(SC)=C(/C#N)C(=O)NCc1ccccc1)c1ccccc1 (configuration not stated) | 29.6 |
| CCOCCOP(=O)(OCCOCC)C(N/C(SC)=C(/C#N)C(=O)OCC)c1ccccc1 (configuration not stated) | 51.1 |
| CCOCCOP(=O)(OCCOCC)C(N/C(SC)=C(/C#N)C(=O)OCCOc1ccccc1)c1ccccc1 (configuration not stated) | 44.1 |
| CCOC(=O)/C(C#N)=C(\NC(c1ccccc1F)P(=O)(OCCOC)OCCOC)SC (configuration not stated) | 21.7 |
| CCOCCOC(=O)/C(C#N)=C(\NC(c1ccccc1)P(=O)(OCCOCC)OCCOCC)SC (configuration not stated) | 46.4 |
| COCCOP(=O)(OCCOC)C(N/C(SC)=C(/C#N)C(=O)OC)c1ccccc1 (configuration not stated) | 28.8 |
| CCOCCOC(=O)/C(C#N)=C(\NC(c1ccccc1)P(=O)(OCCOC)OCCOC)SC (configuration not stated) | 23.7 |
| CCOCCOP(=O)(OCCOCC)C(N/C(SC)=C(/C#N)C(=O)NCc1ccccc1)c1ccccc1 (configuration not stated) | 47.3 |
| CNCC(=O)N[C@@H](CO)C(=O)N[C@H]1[C@H](O)[C@@H](O)[C@H](n2ccc(N)nc2=O)O[C@@H]1C(N)=O [NINGNANMYCIN] | 58.9 |
| CCOCCOP(=O)(OCCOCC)C(N/C(SC)=C(/C#N)C(=O)OCC)c1ccccc1F (configuration not stated) | 45.6 |

Tested on: Tobacco mosaic virus
Test: In vivo antiviral activity against Tobacco mosaic virus (TMV) infected left side of tobacco leaves assessed as protective effect by decreasing local lesion number at 500 mg/l treated 12 hr before viral inoculation measured at 3-4 days after viral challenge
Format: functional
Summary of the method: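 Protective mode: compound solution smeared on the left half of same-age N. tabacum leaves, solvent on the right half as control. After 12 h, the leaves were dusted with silicon carbide and brush-inoculated with TMV at 6 × 10^-3 mg/mL. Local lesions counted 3-4 days after inoculation.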

| SMILES | inhibition in vivo at 500 µg/mL [%] |
| --- | --- |
| COCCOP(=O)(OCCOC)C(N/C(SC)=C(/C#N)C(=O)NCc1ccccc1)c1ccccc1F (configuration not stated) | 39.9 |
| CCOCCOP(=O)(OCCOCC)C(N/C(SC)=C(/C#N)C(N)=O)c1ccccc1 (configuration not stated) | 54.4 |
| COCCOP(=O)(OCCOC)C(N/C(SC)=C(/C#N)C(=O)OCCOc1ccccc1)c1ccccc1 (configuration not stated) | 14.4 |
| CCOCCOP(=O)(OCCOCC)C(N/C(SC)=C(/C#N)C(=O)OC)c1ccccc1F (configuration not stated) | 0 |
| COCCOP(=O)(OCCOC)C(N/C(SC)=C(/C#N)C(N)=O)c1ccccc1F (configuration not stated) | 30 |
| CCOCCOP(=O)(OCCOCC)C(N/C(SC)=C(/C#N)C(=O)OCCOC)c1ccccc1F (configuration not stated) | 58.9 |
| COCCOC(=O)/C(C#N)=C(\NC(c1ccccc1)P(=O)(OCCOC)OCCOC)SC (configuration not stated) | 40 |
| CCOC(=O)/C(C#N)=C(\NC(c1ccccc1)P(=O)(OCCOC)OCCOC)SC (configuration not stated) | 21 |
| CCOCCOP(=O)(OCCOCC)C(N/C(SC)=C(/C#N)C(N)=O)c1ccccc1F (configuration not stated) | 30 |
| CCOCCOP(=O)(OCCOCC)C(N/C(SC)=C(/C#N)C(=O)OCCOc1ccccc1)c1ccccc1F (configuration not stated) | 30.7 |
| COCCOC(=O)/C(C#N)=C(\NC(c1ccccc1F)P(=O)(OCCOC)OCCOC)SC (configuration not stated) | 0 |
| CCOCCOP(=O)(OCCOCC)C(N/C(SC)=C(/C#N)C(=O)OCCOC)c1ccccc1 (configuration not stated) | 60.2 |
| CCOCCOC(=O)/C(C#N)=C(\NC(c1ccccc1F)P(=O)(OCCOC)OCCOC)SC (configuration not stated) | 21.9 |
| COCCOP(=O)(OCCOC)C(N/C(SC)=C(/C#N)C(=O)OC)c1ccccc1F (configuration not stated) | 22 |
| CCOCCOC(=O)/C(C#N)=C(\NC(c1ccccc1F)P(=O)(OCCOCC)OCCOCC)SC (configuration not stated) | 31 |
| COCCOP(=O)(OCCOC)C(N/C(SC)=C(/C#N)C(N)=O)c1ccccc1 (configuration not stated) | 50 |
| CCOCCOP(=O)(OCCOCC)C(N/C(SC)=C(/C#N)C(=O)NCc1ccccc1)c1ccccc1F (configuration not stated) | 55.4 |
| CCOCCOP(=O)(OCCOCC)C(N/C(SC)=C(/C#N)C(=O)OC)c1ccccc1 (configuration not stated) | 0 |
| COCCOP(=O)(OCCOC)C(N/C(SC)=C(/C#N)C(=O)OCCOc1ccccc1)c1ccccc1F (configuration not stated) | 29 |
| COCCOP(=O)(OCCOC)C(N/C(SC)=C(/C#N)C(=O)NCc1ccccc1)c1ccccc1 (configuration not stated) | 39.7 |
| CCOCCOP(=O)(OCCOCC)C(N/C(SC)=C(/C#N)C(=O)OCC)c1ccccc1 (configuration not stated) | 45.9 |
| CCOCCOP(=O)(OCCOCC)C(N/C(SC)=C(/C#N)C(=O)OCCOc1ccccc1)c1ccccc1 (configuration not stated) | 3.8 |
| CCOC(=O)/C(C#N)=C(\NC(c1ccccc1F)P(=O)(OCCOC)OCCOC)SC (configuration not stated) | 0 |
| CCOCCOC(=O)/C(C#N)=C(\NC(c1ccccc1)P(=O)(OCCOCC)OCCOCC)SC (configuration not stated) | 40.7 |
| COCCOP(=O)(OCCOC)C(N/C(SC)=C(/C#N)C(=O)OC)c1ccccc1 (configuration not stated) | 0 |
| CCOCCOC(=O)/C(C#N)=C(\NC(c1ccccc1)P(=O)(OCCOC)OCCOC)SC (configuration not stated) | 0 |
| CCOCCOP(=O)(OCCOCC)C(N/C(SC)=C(/C#N)C(=O)NCc1ccccc1)c1ccccc1 (configuration not stated) | 34.5 |
| CNCC(=O)N[C@@H](CO)C(=O)N[C@H]1[C@H](O)[C@@H](O)[C@H](n2ccc(N)nc2=O)O[C@@H]1C(N)=O [NINGNANMYCIN] | 57.7 |
| CCOCCOP(=O)(OCCOCC)C(N/C(SC)=C(/C#N)C(=O)OCC)c1ccccc1F (configuration not stated) | 12.9 |
